For 25 molecules, GI50, fold change (FC) and inhibition results are on record in ChEMBL document CHEMBL1629447, “Antitumor agents 286. Design, synthesis, and structure-activity relationships of 3'R,4'R-disubstituted-2',2'-dimethyldihydropyrano[2,3-f]chromone (DSP) analogues as potent chemosensitizers to overcome multidrug resistance” (2010).

Structures are written as SMILES. Values after ≈ are worked out from the molar mass of the structure shown. Active and inactive are the calls of the source. The calls are words filed in the database; no cut-off is given here.

A short description of assay [1]: Cytotoxicity in human KBVIN cells by SRB assay. In kind it is functional. The procedure, abridged:
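Cellular protein read by sulforhodamine B staining, absorbance 562 nm. GI50 is the concentration giving 50% lower absorbance than untreated cells, taken from replicate dose-response curves.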

The subject of assay [2] is KBVIN. Briefly: Inhibition of Pgp-mediated multidrug resistance in human KBVIN cells assessed as chemosensitization activity measured by increase in vincristine-induced cytotoxicity at 1 ug/mL by SRB assay relative to untreated control. Type of assay: cell-based.
In assay [3] the test system is KBVIN. Briefly: Inhibition of Pgp in human KBVIN cells assessed as facilitation of in calcein-AM accumulation by […]. Type of assay: cell-based. In outline: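 KB-Vin (MDR) cells, 10,000 per well, adhered one day in medium with 5% FBS. Pre-exposed to test compound at several concentrations for 30 min at 37 °C, then given fresh medium with 1 μM calcein-AM plus compound for 30 min at 37 °C. Washed with cold PBS in low light, lysed in 20 mM Tris-HCl, fluorescence read Ex 494/Em 517 nm. Verapamil as inhibitor control; two or more independent experiments.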

As a reminder, the GI50 is the concentration that inhibits growth by half. Read a low GI50 as greater sensitivity of the cells. In assay [1], `CCc1cc(=O)c2ccc3c(c2o1)[C@@H](OC(=O)Cc1ccccc1)[C@@H](OC(=O)Cc1ccccc1)C(C)(C)O3` displayed a GI50 of 8.33 µg/mL (≈ 15.8 µM). Besides, the fold change (FC) with KBVIN [2] was found to be 81.3.

As to `CCc1cc(=O)c2ccc3c(c2o1)[C@@H](OC(=O)CCc1ccccc1)[C@@H](OC(=O)CCc1ccccc1)C(C)(C)O3`, the GI50 in assay [1] is 10.1 µg/mL (≈ 18.2 µM). Further, the fold change (FC) with KBVIN [2] was found to be 106.

Molecule `CCc1cc(=O)c2ccc3c(c2o1)[C@@H](OC(=O)c1ccc(C#N)cc1)[C@@H](OC(=O)c1ccc(C#N)cc1)C(C)(C)O3` showed a GI50 in assay [1] greater than 5.5 µg/mL. Moreover, the inhibition entry with KBVIN [3] is “Active”. The fold change (FC) with KBVIN [2] stood at 188.

In turn, `COc1ccc(CCN(C)CCCC(C#N)(c2ccc(OC)c(OC)c2)C(C)C)cc1OC` (configuration not stated) [VERAPAMIL] came in with a GI50 in assay [1] greater than 31.5 µg/mL. The fold change (FC) in the assay with KBVIN [2] worked out at 141.

For `CCc1cc(=O)c2ccc3c(c2o1)[C@@H](OC(=O)N(C)C)[C@@H](OC(=O)N(C)C)C(C)(C)O3`, in assay [1], the concentration for 50% growth inhibition (GI50) was greater than 20 µg/mL. Further, in the assay on KBVIN [2], the fold change (FC) is less than 12.2.

`CCc1cc(=O)c2ccc3c(c2o1)[C@@H](OC(=O)N(CC)CC)[C@@H](OC(=O)N(CC)CC)C(C)(C)O3`: the GI50 in assay [1] is greater than 20 µg/mL. Besides, the fold change (FC) in the assay with KBVIN [2] is 116.

As to `CCc1cc(=O)c2ccc3c(c2o1)[C@@H](OC(=O)N1CCCCC1)[C@@H](OC(=O)N1CCCCC1)C(C)(C)O3`, in assay [1], the concentration for 50% growth inhibition (GI50) was greater than 20 µg/mL. Also, the fold change (FC) in the assay on KBVIN [2] was found to be 22.2.

`CCc1cc(=O)c2ccc3c(c2o1)[C@@H](OC(=O)N1CCCC1)[C@@H](OC(=O)N1CCCC1)C(C)(C)O3` came in with a 50% growth inhibitory concentration (GI50) in assay [1] greater than 20 µg/mL. Moreover, the fold change (FC) with KBVIN [2] turned out to be 24.9.

Regarding `CCc1cc(=O)c2ccc3c(c2o1)[C@@H](OC(=O)c1ccccc1OC)[C@@H](OC(=O)c1ccccc1OC)C(C)(C)O3`, the GI50 in assay [1] is greater than 31.5 µg/mL. Moreover, the fold change (FC) with KBVIN [2] was found to be 28.1.

In assay [1], `CCc1cc(=O)c2ccc3c(c2o1)[C@@H](OC(=O)/C=C/c1ccc(OC)cc1)[C@@H](OC(=O)/C=C/c1ccc(OC)cc1)C(C)(C)O3` came in with a concentration for 50% growth inhibition (GI50) greater than 36.4 µg/mL. In the assay on KBVIN [2], the fold change (FC) was 287.

In assay [1], `CCc1cc(=O)c2ccc3c(c2o1)[C@@H](OC(=O)c1ccc([N+](=O)[O-])cc1)[C@@H](OC(=O)c1ccc([N+](=O)[O-])cc1)C(C)(C)O3` returned a GI50 greater than 34 µg/mL. Besides, the fold change (FC) in the assay with KBVIN [2] amounted to 203.

`CCc1ccc(C(=O)O[C@@H]2c3c(ccc4c(=O)cc(CC)oc34)OC(C)(C)[C@@H]2OC(=O)c2ccc(CC)cc2)cc1` registered a concentration for 50% growth inhibition (GI50) in assay [1] greater than 13.6 µg/mL. Moreover, in the assay with KBVIN [2], the fold change (FC) turned out to be 20.3.

`CCc1cc(=O)c2ccc3c(c2o1)[C@@H](OC(=O)C1CCCCC1)[C@@H](OC(=O)C1CCCCC1)C(C)(C)O3` came in with a GI50 in assay [1] greater than 20 µg/mL. For the same molecule, in the assay on KBVIN [2], the fold change (FC) was less than 12.2.

Consider `CCc1cc(=O)c2ccc3c(c2o1)[C@@H](OC(=O)c1cccc(C(F)(F)F)c1)[C@@H](OC(=O)c1cccc(C(F)(F)F)c1)C(C)(C)O3`, for which the GI50 in assay [1] is greater than 31.5 µg/mL. Further, the fold change (FC) with KBVIN [2] was less than 12.2.

`CCc1cc(=O)c2ccc3c(c2o1)[C@@H](OC(=O)c1ccc(C)cc1)[C@@H](OC(=O)c1ccc(C)cc1)C(C)(C)O3`: the GI50 in assay [1] was determined as 20.6 µg/mL (≈ 39.1 µM). The fold change (FC) in the assay with KBVIN [2] was 349.

Take `CCc1cc(=O)c2ccc3c(c2o1)[C@@H](OCc1ccccc1)[C@@H](OCc1ccccc1)C(C)(C)O3`: the GI50 in assay [1] is greater than 15.7 µg/mL. Further, the fold change (FC) in the assay with KBVIN [2] worked out at 40.7.

`CCc1cc(=O)c2ccc3c(c2o1)[C@@H](OC(=O)c1cccc(OC)c1)[C@@H](OC(=O)c1cccc(OC)c1)C(C)(C)O3`: in assay [1], the GI50 was greater than 35.8 µg/mL. Moreover, the fold change (FC) with KBVIN [2] came out at 27.1.

In assay [1], `CCCCN(CCCC)C(=O)O[C@@H]1c2c(ccc3c(=O)cc(CC)oc23)OC(C)(C)[C@@H]1OC(=O)N(CCCC)CCCC` showed a GI50 greater than 20 µg/mL. The fold change (FC) with KBVIN [2] is less than 12.2.

For the molecule `CCc1cc(=O)c2ccc3c(c2o1)[C@@H](OC(=O)Cc1ccc(OC)cc1)[C@@H](OC(=O)Cc1ccc(OC)cc1)C(C)(C)O3`, in assay [1], it took 13.3 µg/mL (≈ 22.7 µM) to inhibit growth by half (GI50). The fold change (FC) in the assay on KBVIN [2] came to 34.4.

On to `CCc1cc(=O)c2ccc3c(c2o1)[C@@H](OC(=O)/C=C/c1ccccc1)[C@@H](OC(=O)/C=C/c1ccccc1)C(C)(C)O3`, for which the GI50 in assay [1] is 9.44 µg/mL (≈ 17.1 µM). Further, the fold change (FC) in the assay with KBVIN [2] came to 222.

`CCc1cc(=O)c2ccc3c(c2o1)[C@@H](OC(=O)c1ccccc1C(F)(F)F)[C@@H](OC(=O)c1ccccc1C(F)(F)F)C(C)(C)O3` gave a GI50 in assay [1] greater than 31.5 µg/mL. The fold change (FC) with KBVIN [2] is less than 12.2.

`CCc1cc(=O)c2ccc3c(c2o1)[C@@H](OC(=O)c1cccc(C#N)c1)[C@@H](OC(=O)c1cccc(C#N)c1)C(C)(C)O3` registered a GI50 in assay [1] greater than 2.5 µg/mL. Besides, the fold change (FC) in the assay on KBVIN [2] stood at 160.

In the case of `CCc1cc(=O)c2ccc3c(c2o1)[C@@H](OC(=O)c1ccc(OC)cc1)[C@@H](OC(=O)c1ccc(OC)cc1)C(C)(C)O3`, the GI50 in assay [1] came to 9 µg/mL (≈ 16.1 µM). Further, the inhibition result in the assay on KBVIN [3] is “Active”. The fold change (FC) in the assay on KBVIN [2] is 257.

As to `CCc1cc(=O)c2ccc3c(c2o1)[C@@H](OC(=O)c1ccc(C(F)(F)F)cc1)[C@@H](OC(=O)c1ccc(C(F)(F)F)cc1)C(C)(C)O3`, the GI50 in assay [1] was greater than 31.5 µg/mL. Also, the fold change (FC) in the assay with KBVIN [2] was found to be 16.3.

In turn, `CCc1cc(=O)c2ccc3c(c2o1)[C@@H](OC(=O)c1ccccc1)[C@@H](OC(=O)c1ccccc1)C(C)(C)O3` came in with a concentration for 50% growth inhibition (GI50) in assay [1] of 8.79 µg/mL (≈ 17.6 µM). In addition, in the assay on KBVIN [2], the fold change (FC) was less than 12.2.
